Results taken from ChEMBL document CHEMBL3804810, “A structural insight into the P1S1 binding mode of diaminoethylphosphonic and phosphinic acids, selective inhibitors of alanine aminopeptidases” (Eur J Med Chem, 2016).
Active and inactive are the calls of the source. The rule behind the calls is not given here.

Target: T1, Cytosol aminopeptidase (Sus scrofa, UniProt P28839)
T1 sequence (P28839 whole entry): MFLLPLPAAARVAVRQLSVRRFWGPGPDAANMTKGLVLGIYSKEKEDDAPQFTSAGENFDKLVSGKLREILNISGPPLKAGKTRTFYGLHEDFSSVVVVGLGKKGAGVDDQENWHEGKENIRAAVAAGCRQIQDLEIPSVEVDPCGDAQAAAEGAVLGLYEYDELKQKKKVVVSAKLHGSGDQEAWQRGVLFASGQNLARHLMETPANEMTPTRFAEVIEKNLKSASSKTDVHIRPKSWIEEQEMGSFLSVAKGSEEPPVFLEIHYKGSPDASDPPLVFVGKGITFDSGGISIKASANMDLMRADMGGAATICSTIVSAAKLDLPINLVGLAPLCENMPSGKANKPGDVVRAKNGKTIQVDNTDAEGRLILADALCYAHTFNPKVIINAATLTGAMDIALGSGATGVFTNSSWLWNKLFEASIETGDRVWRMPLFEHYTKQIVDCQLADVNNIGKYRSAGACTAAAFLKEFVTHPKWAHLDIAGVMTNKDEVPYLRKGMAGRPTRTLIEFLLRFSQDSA
Experiment: Inhibition of porcine kidney leucine aminopeptidase M17 using Leu-AMC as substrate preincubated for 30 to 60 mins followed by substrate addition measured for 15 mins by spectrofluorimetric analysis
In short: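 Inhibitor concentrations were tested up to 800 μM against the porcine kidney enzyme. Values are reported as inhibition constants (Ki).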

Row | Structure (SMILES) | Ki
1 | NC(CCC1CCCCC1)P(=O)(O)O (stereo not drawn) | 0.21 µM
2 | NCCNCC(N)P(=O)(O)O (stereo not drawn) | 289 µM
3 | CCCCCCNCC(N)P(=O)(O)O (stereo not drawn) | 119 µM
4 | NC(CNCC1CCCO1)P(=O)(O)O (stereo not drawn) | 69.1 µM
5 | CN(C)CCNCC(N)P(=O)(O)O (stereo not drawn) | 72.6 µM

Next, values leading:

Row | Ki | Structure (SMILES)
6 | 28.3 µM | NC(CNC1CCCCC1)P(=O)(O)CC(Cc1ccccc1)C(=O)O (stereo not drawn)
7 | 26.5 µM | NCc1ccc(CNCC(N)P(=O)(O)O)cc1 (stereo not drawn)
8 | 23.8 µM | NC(CNC1CCCCCC1)P(=O)(O)CC(Cc1ccccc1)C(=O)O (stereo not drawn)
9 | 19.5 µM | COc1ccc(CCNCC(N)P(=O)(O)O)cc1 (stereo not drawn)
10 | 20.8 µM | NC(CNC1CCCCCC1)P(=O)(O)O (stereo not drawn)
11 | 64.4 µM | NCC(N)P(=O)(O)CC(Cc1ccccc1)C(=O)O (stereo not drawn)
12 | 55.8 µM | NC(CNCCN1CCNCC1)P(=O)(O)O (stereo not drawn)
13 | 71.1 µM | CC(C)(C)c1ccc(CNCC(N)P(=O)(O)O)cc1 (stereo not drawn)
14 | 108 µM | NC(CNCCc1ccccc1)P(=O)(O)O (stereo not drawn)
15 | 21.1 µM | COc1ccc(CCNCC(N)P(=O)(O)CC(Cc2ccccc2)C(=O)O)cc1 (stereo not drawn)
16 | 26.2 µM | COc1ccc(CNCC(N)P(=O)(O)O)cc1 (stereo not drawn)
17 | 7.02 µM | Nc1ccc(CNCC(N)P(=O)(O)O)cc1 (stereo not drawn)
18 | 15.2 µM | CC(C)CNCC(N)P(=O)(O)CC(Cc1ccccc1)C(=O)O (stereo not drawn)
19 | 240 µM | NC1CCCCC1NCC(N)P(=O)(O)O (stereo not drawn)
20 | 68.4 µM | NC(CNCC1CCNCC1)P(=O)(O)O (stereo not drawn)
21 | 21 µM | CCCNCC(N)P(=O)(O)CC(Cc1ccccc1)C(=O)O (stereo not drawn)

Target: T1, Cytosol aminopeptidase
Experiment: Inhibition of porcine kidney leucine aminopeptidase M17 using L-leucine p-nitro-anilide as substrate by spectrophotometric analysis

Row | Structure (SMILES) | Ki
22 | NC(CNCc1ccccc1)P(=O)(O)O (stereo not drawn) | 350 µM
23 | CC(NCC(N)P(=O)(O)O)c1ccccc1 (stereo not drawn) | 600 µM
24 | NC(CN1CCCCC1)P(=O)(O)O (stereo not drawn) | 1410 µM

Tested on: not listed separately
Experiment: Inhibition of recombinant Neisseria meningitidis N-terminal His6-tagged alanyl aminopeptidase M1 expressed in Escherichia coli BL21 cells using Ala-AMC as substrate preincubated for 30 to 60 mins followed by substrate addition measured for 15 mins by spectrofluorimetric analysis

Row | Structure (SMILES) | Ki
25 | CNCC(N)P(=O)(O)O (stereo not drawn) | 29.6 µM
26 | NCC(N)P(=O)(O)O (stereo not drawn) | 0.589 µM
27 | CN(C)CCNCC(N)P(=O)(O)O (stereo not drawn) | 26 µM

Target: T2, Cytosol aminopeptidase (Sus scrofa) (UniProt P28839)
T2 sequence (whole entry): T1 sequence (P28839 whole entry)
Experiment: Inhibition of porcine kidney leucine aminopeptidase M17 using Leu-AMC as substrate up to 0.8 mM preincubated for 30 to 60 mins followed by substrate addition measured for 15 mins by spectrofluorimetric analysis

Row | Structure (SMILES) | inhibition
28 | NC(CN1CCOCC1)P(=O)(O)O (stereo not drawn) | inactive
